Laboratory results as given in ChEMBL document CHEMBL1144112, “New bromopyrrole alkaloids from the Indopacific sponge Agelas nakamurai” (1999).

What was measured:
Assay type in all cases: functional
Bacillus subtilis = test: Antibacterial activity against Bacillus subtilis subsp. subtilis str. 168 at 0.2 umol/disk after 24 hrs by agar plate diffusion assay
Outline: (§1)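 Paper disks 5 mm across loaded with 0.2 µmol of each isolated compound, placed on agar plates seeded with the test bacterium (B. subtilis 168, S. aureus ATCC 25923, E. coli ATCC 25922 or E. coli HB 101). Read-out is the diameter of the inhibition zone in mm.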

Staphylococcus aureus = test: Antibacterial activity against Staphylococcus aureus ATCC 25923 at 0.2 umol/disk after 24 hrs by agar plate diffusion assay; outline: as §1
Escherichia coli [1] = test: Antibacterial activity against Escherichia coli ATCC 25922 at 0.2 umol/disk after 24 hrs by agar plate diffusion assay; outline: as §1
Escherichia coli [2] = test: Antibacterial activity against Escherichia coli HB101 at 0.2 umol/disk after 24 hrs by agar plate diffusion assay; outline: as §1

| SMILES | inhibition zone (IZ) (Bacillus subtilis) [mm] | inhibition zone (IZ) (Staphylococcus aureus) [mm] | inhibition zone (IZ) (Escherichia coli [1]) [mm] | inhibition zone (IZ) (Escherichia coli [2]) [mm] |
| --- | --- | --- | --- | --- |
| Nc1nc([C@@H]2c3[nH]c(N)nc3C[C@H](CNC(=O)c3cc(Br)c[nH]3)[C@H]2CNC(=O)c2cc(Br)c[nH]2)c[nH]1.O=C(O)C(F)(F)F.O=C(O)C(F)(F)F [AGELIFERIN] | 14 | 11 | 8 | 11 |
| Cl.Cl.Nc1ncc([C@H]2[C@H](CNC(=O)c3ccc[nH]3)[C@@H](CNC(=O)c3ccc[nH]3)[C@@H]2c2cnc(N)[nH]2)[nH]1 [DEBROMOSCEPTRIN] | 10 | – | – | – |
| COC(=O)[C@H]1[C@H](CNC(=O)c2cc(Br)c[nH]2)[C@@H](CNC(=O)c2cc(Br)c[nH]2)[C@@H]1c1c[nH]c(N)n1.O=C(O)C(F)(F)F [NAKAMURIC ACID METHYL ESTER] | 9 | – | – | – |
| Nc1nc([C@H]2[C@H](CNC(=O)c3cc(Br)c[nH]3)[C@@H](CNC(=O)c3cc(Br)c[nH]3)[C@@H]2C(=O)O)c[nH]1.O=C(O)C(F)(F)F [NAKAMURIC ACID] | 9 | – | – | – |
| Nc1nc([C@H]2[C@H](CNC(=O)c3cc(Br)c[nH]3)[C@@H](CNC(=O)c3cc(Br)c[nH]3)[C@@H]2c2c[nH]c(N)n2)c[nH]1.O=C(O)C(F)(F)F.O=C(O)C(F)(F)F [SCEPTRIN (TFA SALT)] | 16 | 16 | 9 | 13 |
